Test results reported in ChEMBL document CHEMBL2016487, “Pyrazolopyrimidines as dual Akt/p70S6K inhibitors” (Bioorg Med Chem Lett, 2012).
Blank lines part the entries; values can stand above or below the compound they belong to.

What was measured:
[1] = Volume of distribution in rat at 2.5 mg/kg; assay type: ADME, organism-based; design: dose 2.5 mg/kg; details: in vivo
[2] = Plasma concentration in mouse at 100 mg/kg after 1 hr; assay type: ADME, organism-based; design: dose 100 mg/kg
In short: (§1)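 Mouse plasma levels measured 1 and 4 h after a 100 mg/kg dose.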

[3] = Oral bioavailability in rat at 2.5 mg/kg; assay type: ADME, organism-based; details: in vivo
[4] = Clearance in rat at 2.5 mg/kg; assay type: ADME, organism-based; design: dose 2.5 mg/kg; details: in vivo
[5] = Half life in rat at 2.5 mg/kg, iv; assay type: ADME, organism-based; design: dose 2.5 mg/kg, route intravenous; details: in vivo
[6] = Cmax in rat at 2.5 mg/kg, iv; assay type: ADME, organism-based; design: dose 2.5 mg/kg, route intravenous; details: in vivo
[7] = Cmax in rat at 2.5 mg/kg, po; assay type: ADME, organism-based; design: dose 2.5 mg/kg, route oral; details: in vivo
[8] = Half life in rat at 2.5 mg/kg, po; assay type: ADME, organism-based; design: dose 2.5 mg/kg, route oral; details: in vivo
[9] = target: T1, RAC-alpha serine/threonine-protein kinase (Homo sapiens, UniProt P31749); assay: Inhibition of AKT1-mediated GSK3beta phosphorylation in human PC3 cells after 3 hrs by chemiluminescence assay; assay type: cell-based, PC-3
T1 sequence (P31749 whole entry): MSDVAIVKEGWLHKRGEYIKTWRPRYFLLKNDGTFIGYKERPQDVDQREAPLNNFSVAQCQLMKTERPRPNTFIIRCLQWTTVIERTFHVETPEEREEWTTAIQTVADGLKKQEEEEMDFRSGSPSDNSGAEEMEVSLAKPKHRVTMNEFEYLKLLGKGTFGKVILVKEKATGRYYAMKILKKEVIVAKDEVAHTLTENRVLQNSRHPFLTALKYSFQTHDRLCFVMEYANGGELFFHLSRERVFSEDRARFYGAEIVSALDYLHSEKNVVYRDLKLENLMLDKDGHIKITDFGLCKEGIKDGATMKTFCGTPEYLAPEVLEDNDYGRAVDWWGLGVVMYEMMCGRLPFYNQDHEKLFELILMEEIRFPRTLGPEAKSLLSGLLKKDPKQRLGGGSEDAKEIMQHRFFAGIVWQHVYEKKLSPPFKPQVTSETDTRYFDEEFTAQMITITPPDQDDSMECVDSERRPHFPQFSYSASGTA
In short: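 PC-3 cells seeded at 7.5 × 10³ cells/well, grown 24 h, then serum-starved 24 h. Compound treatment 3 h in triplicate (0.2% DMSO final), followed by 100 ng/ml IGF1 for 30 min. Fixed and processed as a cell ELISA using anti-phospho-GSK3β (S9) and anti-total-GSK3β antibodies, chemiluminescent read-out.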

[10] = target: T2, Ribosomal protein S6 kinase beta-1 (Homo sapiens, UniProt P23443); assay: Inhibition of p70S6K-mediated ribosomal protein S6 phosphorylation in human PC3 cells after 3 hrs by chemiluminescence assay; assay type: cell-based, PC-3
T2 sequence (P23443 whole entry): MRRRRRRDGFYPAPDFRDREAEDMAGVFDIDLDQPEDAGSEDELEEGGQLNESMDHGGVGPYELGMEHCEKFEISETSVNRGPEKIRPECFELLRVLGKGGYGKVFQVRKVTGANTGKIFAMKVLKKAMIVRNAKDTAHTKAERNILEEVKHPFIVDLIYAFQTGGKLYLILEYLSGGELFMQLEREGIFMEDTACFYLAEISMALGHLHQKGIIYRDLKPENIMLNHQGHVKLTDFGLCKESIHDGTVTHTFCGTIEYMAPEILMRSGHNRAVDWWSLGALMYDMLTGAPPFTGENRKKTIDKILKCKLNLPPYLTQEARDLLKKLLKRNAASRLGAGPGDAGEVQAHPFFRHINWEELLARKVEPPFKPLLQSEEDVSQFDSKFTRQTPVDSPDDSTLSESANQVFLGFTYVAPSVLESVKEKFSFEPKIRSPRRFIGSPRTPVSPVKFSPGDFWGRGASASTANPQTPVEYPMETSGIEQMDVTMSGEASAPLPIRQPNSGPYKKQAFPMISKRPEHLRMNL
In short: (§2)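 A549 or PC-3 cells seeded at 7.5 × 10³ cells/well in DMEM with heat-inactivated 10% FBS, 1% penicillin–streptomycin, 1% non-essential amino acids, grown 48 h at 37 °C, 5% CO₂. Treated 3 h with compound at 1.2–300 nM, triplicate, 0.2% DMSO final. Fixed in 4% formaldehyde, blocked, probed with anti-phospho-S6 (Ser240/244) and anti-total-S6 overnight at 4 °C, chemiluminescent read-out.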

[11] = target: T1, RAC-alpha serine/threonine-protein kinase; assay: Inhibition of AKT1 after 3 hrs by luciferase based chemiluminescence assay
[12] = tested on: Rattus norvegicus; assay: Dose normalized AUC in rat at 2.5 mg/kg, iv; assay type: ADME, organism-based; design: dose 2.5 mg/kg, route intravenous; details: in vivo
[13] = Plasma concentration in mouse at 30 mg/kg after 4 hrs; assay type: ADME, organism-based; design: dose 30 mg/kg
[14] = tested on: Rattus norvegicus; assay: Dose normalized AUC in rat at 2.5 mg/kg, po; assay type: ADME, organism-based; design: dose 2.5 mg/kg, route oral; details: in vivo
[15] = target: T2, Ribosomal protein S6 kinase beta-1; assay: Inhibition of p70S6K-mediated ribosomal protein S6 phosphorylation in human A549 cells after 3 hrs by chemiluminescence assay; assay type: cell-based; in short: as §2
[16] = target: T2, Ribosomal protein S6 kinase beta-1; assay: Inhibition of p70S6K after 3 hrs by luciferase based chemiluminescence assay
[17] = Half life in rat at 5 mg/kg, po; assay type: ADME, organism-based; design: dose 5 mg/kg, route oral; details: in vivo
[18] = tested on: Rattus norvegicus; assay: Dose normalized AUC in rat at 5 mg/kg, po; assay type: ADME, organism-based; design: dose 5 mg/kg, route oral; details: in vivo
[19] = Cmax in rat at 5 mg/kg, po; assay type: ADME, organism-based; design: dose 5 mg/kg, route oral; details: in vivo
[20] = tested on: Rattus norvegicus; assay: Dose normalized AUC in rat at 5 mg/kg, iv; assay type: ADME, organism-based; design: dose 5 mg/kg, route intravenous; details: in vivo
[21] = Volume of distribution in rat at 5 mg/kg; assay type: ADME, organism-based; design: dose 5 mg/kg; details: in vivo
[22] = Half life in rat at 5 mg/kg, iv; assay type: ADME, organism-based; design: dose 5 mg/kg, route intravenous; details: in vivo
[23] = Cmax in rat at 5 mg/kg, iv; assay type: ADME, organism-based; design: dose 5 mg/kg, route intravenous; details: in vivo
[24] = Clearance in rat at 5 mg/kg; assay type: ADME, organism-based; design: dose 5 mg/kg; details: in vivo
[25] = Plasma concentration in mouse at 100 mg/kg after 4 hrs; assay type: ADME, organism-based; design: dose 100 mg/kg; in short: as §1
[26] = Oral bioavailability in rat at 5 mg/kg; assay type: ADME, organism-based; details: in vivo
[27] = Cmax in monkey at 3 mg/kg, iv; assay type: ADME, organism-based, Macaca mulatta; design: dose 3 mg/kg, route intravenous; details: rhesus monkey, in vivo
[28] = tested on: PC-3; assay: Inhibition of ribosomal protein S6 phosphorylation in human PC3 cells xenografted model at 100 mg/kg bid; assay type: functional
In short: (§3)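 PC-3 prostate carcinoma model; compound given at 100 mg/kg bid, five doses in total before phospho-S6, phospho-GSK3β and phospho-PRAS40 levels were measured.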

[29] = Volume of distribution in dog at 3 mg/kg; assay type: ADME, organism-based, Canis lupus familiaris; design: dose 3 mg/kg; details: in vivo
[30] = Half life in monkey at 3 mg/kg, po; assay type: ADME, organism-based, Macaca mulatta; design: dose 3 mg/kg, route oral; details: rhesus monkey, in vivo
[31] = tested on: Rhesus monkey; assay: Dose normalized AUC in monkey at 3 mg/kg, iv; assay type: ADME, organism-based, Macaca mulatta; design: dose 3 mg/kg, route intravenous; details: in vivo
[32] = Cmax in monkey at 3 mg/kg, po; assay type: ADME, organism-based, Macaca mulatta; design: dose 3 mg/kg, route oral; details: rhesus monkey, in vivo
[33] = Cmax in dog at 3 mg/kg, po; assay type: ADME, organism-based, Canis lupus familiaris; design: dose 3 mg/kg, route oral; details: in vivo
[34] = Cmax in dog at 3 mg/kg, iv; assay type: ADME, organism-based, Canis lupus familiaris; design: dose 3 mg/kg, route intravenous; details: in vivo
[35] = tested on: A549; assay: Anticancer activity against human A549 cell xenografted model at 50 mg/kg, po qd for 2 days every 4 days; assay type: functional; details: read-out: TGI
[36] = tested on: PC-3; assay: Inhibition of PRAS40 phosphorylation in human PC3 cells xenografted model at 100 mg/kg bid; assay type: functional; in short: as §3
[37] = Half life in dog at 3 mg/kg, po; assay type: ADME, organism-based, Canis lupus familiaris; design: dose 3 mg/kg, route oral; details: in vivo
[38] = tested on: PC-3; assay: Anticancer activity against human PC3 prostate tumor cell xenografted model at 50 mg/kg, po qd for 15 days; assay type: functional; details: PC-3, 360 h, read-out: TGI
In short: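 PC-3 xenograft efficacy study; oral dosing at 50 mg/kg qd for 15 days, tumor growth inhibition determined.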

[39] = tested on: PC-3; assay: Inhibition of GSK3beta phosphorylation in human PC3 cells xenografted model at 100 mg/kg bid; assay type: functional; in short: as §3
[40] = tested on: Canis familiaris; assay: Dose normalized AUC in dog at 3 mg/kg, po; assay type: ADME, organism-based, Canis lupus familiaris; design: dose 3 mg/kg, route oral; details: in vivo
[41] = Oral bioavailability in monkey at 3 mg/kg; assay type: ADME, organism-based, Macaca mulatta; details: rhesus monkey, in vivo
[42] = Clearance in monkey at 3 mg/kg; assay type: ADME, organism-based, Macaca mulatta; design: dose 3 mg/kg; details: rhesus monkey, in vivo
[43] = tested on: A549; assay: Anticancer activity against human A549 cell xenografted model at 100 mg/kg, po qd for 2 days every 4 days; assay type: functional; details: read-out: TGI
In short: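 A549 xenograft; oral dosing at 50 mg/kg qd, or 100 mg/kg qd for two days every 4 days; tumor growth inhibition determined.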

[44] = Half life in dog at 3 mg/kg, iv; assay type: ADME, organism-based, Canis lupus familiaris; design: dose 3 mg/kg, route intravenous; details: in vivo
[45] = Clearance in dog at 3 mg/kg; assay type: ADME, organism-based, Canis lupus familiaris; design: dose 3 mg/kg; details: in vivo
[46] = Oral bioavailability in dog at 3 mg/kg; assay type: ADME, organism-based, Canis lupus familiaris; details: in vivo
[47] = Volume of distribution in monkey at 3 mg/kg; assay type: ADME, organism-based, Macaca mulatta; design: dose 3 mg/kg; details: rhesus monkey, in vivo
[48] = tested on: Rhesus monkey; assay: Dose normalized AUC in monkey at 3 mg/kg, po; assay type: ADME, organism-based, Macaca mulatta; design: dose 3 mg/kg, route oral; details: in vivo
[49] = Half life in monkey at 3 mg/kg, iv; assay type: ADME, organism-based, Macaca mulatta; design: dose 3 mg/kg, route intravenous; details: rhesus monkey, in vivo
[50] = tested on: Canis familiaris; assay: Dose normalized AUC in dog at 3 mg/kg, iv; assay type: ADME, organism-based, Canis lupus familiaris; design: dose 3 mg/kg, route intravenous; details: in vivo

Vd [1]: 14.2 L/kg
concentration at 1 h [2]: 300 nM
bioavailability [3]: 10%
clearance [4]: 73 mL/min/kg
half-life [5]: 2.4 h
Cmax [6]: 370 nM
Cmax [7]: 10 nM
half-life [8]: 2.9 h
IC50 [9]: 665 nM
IC50 [10]: 47 nM
IC50 [11]: 6 nM
AUC/dose [12]: 0.45 µM·kg·h/mg
concentration at 4 h [13]: 100 nM
AUC/dose [14]: 0.05 µM·kg·h/mg
IC50 [15]: 13 nM
IC50 [16]: 1 nM
SMILES: Cc1noc(-c2cc(NCCN3CCCC3)c(C)c(N3CCN(c4ncnc5[nH]nc(Br)c45)CC3)c2)n1

IC50 [9]: 1840 nM
IC50 [10]: 52 nM
IC50 [11]: 5 nM
IC50 [15]: 44 nM
IC50 [16]: 2 nM
SMILES: COC(=O)c1cc(NCCN2CCCC2)c(C)c(N2CCN(c3ncnc4[nH]nc(Br)c34)CC2)c1

half-life [17]: 2.9 h
AUC/dose [18]: 0.15 µM·kg·h/mg
Cmax [19]: 140 nM
concentration at 1 h [2]: 2000 nM
AUC/dose [20]: 0.56 µM·kg·h/mg
IC50 [9]: 976 nM
Vd [21]: 10.5 L/kg
IC50 [10]: 25 nM
half-life [22]: 3.1 h
IC50 [11]: 5 nM
Cmax [23]: 1440 nM
clearance [24]: 49 mL/min/kg
concentration at 4 h [25]: 2000 nM
IC50 [15]: 18 nM
IC50 [16]: 1 nM
bioavailability [26]: 28%
SMILES: CCC(=O)c1cc(NCCN2CCCC2)c(C)c(N2CCN(c3ncnc4[nH]nc(Br)c34)CC2)c1

Vd [1]: 12.9 L/kg
Cmax [27]: 580 nM
concentration at 1 h [2]: 1600 nM
Vd [29]: 17 L/kg
half-life [30]: 6.4 h
AUC/dose [31]: 1.22 µM·kg·h/mg
Cmax [32]: 400 nM
Cmax [33]: 100 nM
Cmax [34]: 210 nM
bioavailability [3]: 35%
clearance [4]: 45.4 mL/min/kg
half-life [5]: 3.5 h
Cmax [6]: 330 nM
half-life [37]: 10.4 h
Cmax [7]: 40 nM
AUC/dose [40]: 0.54 µM·kg·h/mg
half-life [8]: 7.9 h
bioavailability [41]: 77%
clearance [42]: 20.5 mL/min/kg
IC50 [9]: 194 nM
half-life [44]: 7.5 h
clearance [45]: 26 mL/min/kg
bioavailability [46]: 58%
IC50 [10]: 55 nM
Vd [47]: 6.9 L/kg
IC50 [11]: 1 nM
AUC/dose [12]: 0.64 µM·kg·h/mg
AUC/dose [48]: 0.94 µM·kg·h/mg
half-life [49]: 6.1 h
concentration at 4 h [25]: 3100 nM
AUC/dose [14]: 0.17 µM·kg·h/mg
IC50 [15]: 30 nM
IC50 [16]: 2 nM
AUC/dose [50]: 0.95 µM·kg·h/mg
SMILES: Cc1c(NCCN2CCCC2)cc(C(=O)CCC(F)(F)F)cc1N1CCN(c2ncnc3[nH]nc(Br)c23)CC1 [XL-418]
inhibition in vivo at 100 mg/kg [28]: 90%
inhibition in vivo at 50 mg/kg [35]: 71%
inhibition in vivo at 100 mg/kg [36]: 76%
inhibition in vivo at 50 mg/kg [38]: 52%
inhibition in vivo at 100 mg/kg [39]: 46%
inhibition in vivo at 100 mg/kg [43]: 96%
